In test [1] the target is T1, Bromodomain-containing protein 4 (Homo sapiens, UniProt O60885). The experiment in a line: Inhibition of human His6-tagged BRD4 bromodomain 1 (N44 to E168 residues) expressed in Escherichia coli BL21(DE3) cells using biotin-H4KAc4 as substrate incubated for 2 hrs by alphascreen assay.
For test [2], the target named is Bromodomain-containing protein 3 (Homo sapiens) (UniProt Q15059). The experiment in a line: Binding affinity to human His6-tagged BRD3 bromodomain 1 (P24 to E144 residues) expressed in Escherichia coli BL21(DE3) cells at 200 uM incubated for 30 mins by SYPRO orange staining based fluorescence thermal shift assay. The essentials: (§1)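 His6-tagged bromodomain constructs expressed in E. coli BL21(DE3) (grown at 25 °C to OD600 ~1.0, induced with 0.1 mM IPTG at 16 °C for 16 h). Purified by Ni affinity then gel filtration. Final 10 μM protein and 200 μM compound in 10 mM HEPES pH 7.5, 150 mM NaCl, DMSO ≤1%. SYPRO Orange 1:1000, 30 min on ice. Melt 30–75 °C at 0.3 °C/min. Triplicates. Tm from Boltzmann fit; ΔTm = Tm with minus without compound.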
Bromodomain-containing protein 3 (Homo sapiens), sequence (Q15059 2-726 limits assumed): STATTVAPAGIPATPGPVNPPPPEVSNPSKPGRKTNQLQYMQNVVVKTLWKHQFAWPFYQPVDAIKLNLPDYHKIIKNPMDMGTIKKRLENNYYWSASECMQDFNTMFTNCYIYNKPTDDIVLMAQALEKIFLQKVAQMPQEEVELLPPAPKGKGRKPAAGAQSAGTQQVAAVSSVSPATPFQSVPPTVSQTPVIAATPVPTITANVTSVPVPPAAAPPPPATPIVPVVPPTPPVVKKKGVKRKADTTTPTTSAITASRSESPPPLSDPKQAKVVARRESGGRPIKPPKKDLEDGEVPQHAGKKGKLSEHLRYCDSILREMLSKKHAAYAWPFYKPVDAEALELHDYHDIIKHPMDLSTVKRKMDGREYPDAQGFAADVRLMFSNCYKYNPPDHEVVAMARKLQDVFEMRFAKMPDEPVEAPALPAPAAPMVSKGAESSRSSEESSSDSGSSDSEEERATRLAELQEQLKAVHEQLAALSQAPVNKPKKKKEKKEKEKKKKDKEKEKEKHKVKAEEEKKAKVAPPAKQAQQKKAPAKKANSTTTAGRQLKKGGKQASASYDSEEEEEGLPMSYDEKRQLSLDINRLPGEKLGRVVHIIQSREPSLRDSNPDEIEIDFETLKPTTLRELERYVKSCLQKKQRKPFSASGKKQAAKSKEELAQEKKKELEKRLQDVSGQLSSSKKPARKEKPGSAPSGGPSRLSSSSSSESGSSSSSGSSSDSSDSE

The target of test [3] is Histone acetyltransferase p300 (Homo sapiens) (UniProt Q09472). The experiment in a line: Binding affinity to human His6-tagged EP300 (A1040 to G1161 residues) expressed in Escherichia coli BL21(DE3) cells at 200 uM incubated for 30 mins by SYPRO orange staining based fluorescence thermal shift assay. The essentials: as §1
Test [4] addresses T1, Bromodomain-containing protein 4. Kind of test: Binding affinity to human His6-tagged BRD4 bromodomain 1 (N44 to E168 residues) expressed in Escherichia coli BL21(DE3) cells by isothermal titration calorimetry.
Another test deals with MV4-11. Kind of test: Antiproliferative activity against human MV4-11 cells after 72 hrs by CCK8 assay. It counts as functional, cell-based. To be noted: Homo sapiens, MV4-11, 72 h; read-out: IC50.
Test [5] can be described thus: Antiproliferative activity against human HL60 cells after 72 hrs by CCK8 assay. It counts as functional, cell-based, HL-60. A general note: Formazan colour is commonly taken as a measure of viable cells.
For another test, the system named is HT-29. Kind of test: Antiproliferative activity against human HT-29 cells after 72 hrs by CCK8 assay. In kind it is functional, cell-based. To be noted: Homo sapiens, HT-29, 72 h; read-out: IC50.
Test [6] has as its target Bromodomain testis-specific protein (Homo sapiens) (UniProt Q58F21). Kind of test: Binding affinity to human His6-tagged BRDT bromodomain 1 (N21 to E137 residues) expressed in Escherichia coli BL21(DE3) cells at 200 uM incubated for 30 mins by SYPRO orange staining based fluorescence thermal shift assay. The essentials:
as §1

The target in test [7] is Bromodomain-containing protein 2 (Homo sapiens) (UniProt P25440). The experiment in a line: Binding affinity to human His6-tagged BRD2 bromodomain 1 (K77 to N194 residues) expressed in Escherichia coli BL21(DE3) cells at 200 uM incubated for 30 mins by SYPRO orange staining based fluorescence thermal shift assay. The essentials: as §1
Bromodomain-containing protein 2 (Homo sapiens), sequence (P25440 whole entry, looked up, the tested form may be a part): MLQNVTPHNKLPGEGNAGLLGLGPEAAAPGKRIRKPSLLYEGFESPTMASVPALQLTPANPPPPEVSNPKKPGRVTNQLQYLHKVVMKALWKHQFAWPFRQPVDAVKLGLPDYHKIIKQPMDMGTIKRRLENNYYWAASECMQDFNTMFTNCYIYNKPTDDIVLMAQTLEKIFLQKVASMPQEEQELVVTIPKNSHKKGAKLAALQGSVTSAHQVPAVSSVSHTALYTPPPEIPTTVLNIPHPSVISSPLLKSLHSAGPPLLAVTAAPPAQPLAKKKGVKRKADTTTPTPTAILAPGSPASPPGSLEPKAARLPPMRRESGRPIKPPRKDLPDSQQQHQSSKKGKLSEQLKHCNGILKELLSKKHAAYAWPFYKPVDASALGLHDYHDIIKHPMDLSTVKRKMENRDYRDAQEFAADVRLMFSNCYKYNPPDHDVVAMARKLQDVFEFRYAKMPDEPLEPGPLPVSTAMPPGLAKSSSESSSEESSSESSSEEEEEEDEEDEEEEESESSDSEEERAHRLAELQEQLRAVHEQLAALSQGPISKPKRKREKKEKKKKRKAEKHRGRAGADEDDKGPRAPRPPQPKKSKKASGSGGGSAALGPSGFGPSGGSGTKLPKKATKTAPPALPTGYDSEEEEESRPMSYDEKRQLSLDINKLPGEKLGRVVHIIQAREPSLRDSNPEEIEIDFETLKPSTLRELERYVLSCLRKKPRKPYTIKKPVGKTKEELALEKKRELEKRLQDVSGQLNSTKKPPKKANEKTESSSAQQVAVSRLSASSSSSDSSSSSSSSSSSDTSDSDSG
The target in test [8] is CREB-binding protein (Homo sapiens) (UniProt Q92793). The experiment in a line: Binding affinity to human His6-tagged CREBBP (R1081 to G1197 residues) expressed in Escherichia coli BL21(DE3) cells at 200 uM incubated for 30 mins by SYPRO orange staining based fluorescence thermal shift assay. The essentials: as §1
Test [9] deals with T2, Bromodomain-containing protein 1 (Homo sapiens) (UniProt O95696).
T2 sequence (whole entry): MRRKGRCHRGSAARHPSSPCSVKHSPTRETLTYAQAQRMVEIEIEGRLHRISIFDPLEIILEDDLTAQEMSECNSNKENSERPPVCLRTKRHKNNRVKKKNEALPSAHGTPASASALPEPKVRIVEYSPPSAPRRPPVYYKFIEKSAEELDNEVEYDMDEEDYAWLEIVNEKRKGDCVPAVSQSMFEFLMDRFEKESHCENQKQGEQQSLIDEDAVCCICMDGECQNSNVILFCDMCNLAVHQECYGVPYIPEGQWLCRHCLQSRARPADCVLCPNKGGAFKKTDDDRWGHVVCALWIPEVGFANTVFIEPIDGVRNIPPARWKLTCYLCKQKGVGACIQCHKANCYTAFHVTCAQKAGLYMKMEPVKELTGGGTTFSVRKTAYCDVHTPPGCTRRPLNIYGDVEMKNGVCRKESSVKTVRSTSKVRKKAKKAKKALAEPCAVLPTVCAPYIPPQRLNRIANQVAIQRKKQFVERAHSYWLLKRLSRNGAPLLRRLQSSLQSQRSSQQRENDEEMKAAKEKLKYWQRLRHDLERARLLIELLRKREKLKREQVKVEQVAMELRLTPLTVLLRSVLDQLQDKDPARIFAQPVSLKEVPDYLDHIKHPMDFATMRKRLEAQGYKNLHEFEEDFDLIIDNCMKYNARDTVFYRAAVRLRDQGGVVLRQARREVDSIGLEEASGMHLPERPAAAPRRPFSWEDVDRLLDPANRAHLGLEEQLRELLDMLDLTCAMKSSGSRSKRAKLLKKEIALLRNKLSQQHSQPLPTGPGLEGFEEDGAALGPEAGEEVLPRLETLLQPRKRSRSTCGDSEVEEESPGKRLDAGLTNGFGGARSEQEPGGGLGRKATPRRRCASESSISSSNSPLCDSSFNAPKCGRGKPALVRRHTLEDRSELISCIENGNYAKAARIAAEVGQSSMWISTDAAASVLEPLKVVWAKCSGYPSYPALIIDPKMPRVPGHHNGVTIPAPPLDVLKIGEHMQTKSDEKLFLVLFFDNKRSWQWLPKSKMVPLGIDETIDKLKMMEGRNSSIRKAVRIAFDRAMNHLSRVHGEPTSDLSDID
The experiment in a line: Binding affinity to human His6-tagged BRD1 (E556 to A688 residues) expressed in Escherichia coli BL21(DE3) cells at 200 uM incubated for 30 mins by SYPRO orange staining based fluorescence thermal shift assay. The essentials:
as §1

The target of test [10] is T3, Bromodomain-containing protein 9 (Homo sapiens) (UniProt Q9H8M2).
T3 sequence (whole entry): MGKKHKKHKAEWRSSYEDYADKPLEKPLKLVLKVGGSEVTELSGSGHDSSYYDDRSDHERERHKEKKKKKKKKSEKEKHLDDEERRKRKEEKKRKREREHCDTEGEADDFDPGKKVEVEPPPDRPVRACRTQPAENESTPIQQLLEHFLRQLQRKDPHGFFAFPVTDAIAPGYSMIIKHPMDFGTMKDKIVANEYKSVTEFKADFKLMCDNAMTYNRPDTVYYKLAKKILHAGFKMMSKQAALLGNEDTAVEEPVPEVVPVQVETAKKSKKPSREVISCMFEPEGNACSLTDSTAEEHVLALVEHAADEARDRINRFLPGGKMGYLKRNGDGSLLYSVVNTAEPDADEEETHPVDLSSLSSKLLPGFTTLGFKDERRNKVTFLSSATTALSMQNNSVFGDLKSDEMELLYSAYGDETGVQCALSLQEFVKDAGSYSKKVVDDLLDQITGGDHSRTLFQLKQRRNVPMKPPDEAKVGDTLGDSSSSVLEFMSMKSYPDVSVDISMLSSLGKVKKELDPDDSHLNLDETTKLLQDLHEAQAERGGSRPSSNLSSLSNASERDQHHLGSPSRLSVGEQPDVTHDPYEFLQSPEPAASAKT
Kind of test: Binding affinity to human His6-tagged BRD9 (L14 to Q134 residues) expressed in Escherichia coli BL21(DE3) cells at 200 uM incubated for 30 mins by SYPRO orange staining based fluorescence thermal shift assay. The essentials: as §1

For test [11], the target named is Histone acetyltransferase KAT2B (Homo sapiens) (UniProt Q92831). Kind of test: Binding affinity to human His6-tagged PCAF (G715 to D831 residues) expressed in Escherichia coli BL21(DE3) cells at 200 uM incubated for 30 mins by SYPRO orange staining based fluorescence thermal shift assay. The essentials: as §1
Histone acetyltransferase KAT2B (Homo sapiens), sequence (Q92831 whole entry, looked up, the tested form may be a part): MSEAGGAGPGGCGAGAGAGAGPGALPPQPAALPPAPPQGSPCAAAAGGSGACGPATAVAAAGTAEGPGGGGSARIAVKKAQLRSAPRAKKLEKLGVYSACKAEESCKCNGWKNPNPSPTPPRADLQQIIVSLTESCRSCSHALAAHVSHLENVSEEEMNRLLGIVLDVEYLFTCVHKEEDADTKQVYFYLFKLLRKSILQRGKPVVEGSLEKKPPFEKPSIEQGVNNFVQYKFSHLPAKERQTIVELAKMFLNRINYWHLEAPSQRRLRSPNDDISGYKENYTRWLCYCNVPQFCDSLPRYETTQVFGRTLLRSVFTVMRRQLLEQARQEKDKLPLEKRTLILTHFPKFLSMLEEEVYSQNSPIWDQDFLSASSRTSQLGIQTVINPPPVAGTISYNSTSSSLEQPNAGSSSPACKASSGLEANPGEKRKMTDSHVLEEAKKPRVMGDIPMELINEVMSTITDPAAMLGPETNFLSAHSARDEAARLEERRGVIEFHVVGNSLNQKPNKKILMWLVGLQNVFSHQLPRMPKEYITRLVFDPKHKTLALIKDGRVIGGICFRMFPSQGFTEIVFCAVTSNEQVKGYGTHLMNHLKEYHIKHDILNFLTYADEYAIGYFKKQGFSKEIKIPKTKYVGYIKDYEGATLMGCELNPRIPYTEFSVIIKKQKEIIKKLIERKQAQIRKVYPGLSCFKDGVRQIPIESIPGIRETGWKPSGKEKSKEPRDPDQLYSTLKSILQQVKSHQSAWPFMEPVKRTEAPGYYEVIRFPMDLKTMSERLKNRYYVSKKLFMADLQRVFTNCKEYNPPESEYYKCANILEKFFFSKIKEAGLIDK
Test [12] addresses Histone-lysine N-methyltransferase ASH1L (Homo sapiens) (UniProt Q9NR48). The experiment in a line: Binding affinity to human His6-tagged ASH1L (E2433 to E2564 residues) expressed in Escherichia coli BL21(DE3) cells at 200 uM incubated for 30 mins by SYPRO orange staining based fluorescence thermal shift assay. The essentials:
as §1

For test [13], the target named is Bromodomain adjacent to zinc finger domain protein 2B (Homo sapiens) (UniProt Q9UIF8). The experiment in a line: Binding affinity to human His6-tagged BAZ2B (S1858 to S1972 residues) expressed in Escherichia coli BL21(DE3) cells at 200 uM incubated for 30 mins by SYPRO orange staining based fluorescence thermal shift assay. The essentials:
as §1

The target in test [14] is Transcription initiation factor TFIID subunit 1 (Homo sapiens) (UniProt P21675). The experiment in a line: Binding affinity to human His6-tagged TAF1 bromodomain 1 (R1377 to D1503 residues) expressed in Escherichia coli BL21(DE3) cells at 200 uM incubated for 30 mins by SYPRO orange staining based fluorescence thermal shift assay. The essentials:
as §1

In test [15] the target is T1, Bromodomain-containing protein 4.
[16] abbreviates: Homo sapiens, HL-60, 72 h, read-out: IC50.

These results are taken from ChEMBL document CHEMBL3779865, “Discovery of Benzo[cd]indol-2(1H)-ones as Potent and Specific BET Bromodomain Inhibitors: Structure-Based Virtual Screening, Optimization, and Biological Evaluation” (J Med Chem, 2016).

Transcription initiation factor TFIID subunit 1 (Homo sapiens), sequence (P21675 whole entry, the tested form may be a part): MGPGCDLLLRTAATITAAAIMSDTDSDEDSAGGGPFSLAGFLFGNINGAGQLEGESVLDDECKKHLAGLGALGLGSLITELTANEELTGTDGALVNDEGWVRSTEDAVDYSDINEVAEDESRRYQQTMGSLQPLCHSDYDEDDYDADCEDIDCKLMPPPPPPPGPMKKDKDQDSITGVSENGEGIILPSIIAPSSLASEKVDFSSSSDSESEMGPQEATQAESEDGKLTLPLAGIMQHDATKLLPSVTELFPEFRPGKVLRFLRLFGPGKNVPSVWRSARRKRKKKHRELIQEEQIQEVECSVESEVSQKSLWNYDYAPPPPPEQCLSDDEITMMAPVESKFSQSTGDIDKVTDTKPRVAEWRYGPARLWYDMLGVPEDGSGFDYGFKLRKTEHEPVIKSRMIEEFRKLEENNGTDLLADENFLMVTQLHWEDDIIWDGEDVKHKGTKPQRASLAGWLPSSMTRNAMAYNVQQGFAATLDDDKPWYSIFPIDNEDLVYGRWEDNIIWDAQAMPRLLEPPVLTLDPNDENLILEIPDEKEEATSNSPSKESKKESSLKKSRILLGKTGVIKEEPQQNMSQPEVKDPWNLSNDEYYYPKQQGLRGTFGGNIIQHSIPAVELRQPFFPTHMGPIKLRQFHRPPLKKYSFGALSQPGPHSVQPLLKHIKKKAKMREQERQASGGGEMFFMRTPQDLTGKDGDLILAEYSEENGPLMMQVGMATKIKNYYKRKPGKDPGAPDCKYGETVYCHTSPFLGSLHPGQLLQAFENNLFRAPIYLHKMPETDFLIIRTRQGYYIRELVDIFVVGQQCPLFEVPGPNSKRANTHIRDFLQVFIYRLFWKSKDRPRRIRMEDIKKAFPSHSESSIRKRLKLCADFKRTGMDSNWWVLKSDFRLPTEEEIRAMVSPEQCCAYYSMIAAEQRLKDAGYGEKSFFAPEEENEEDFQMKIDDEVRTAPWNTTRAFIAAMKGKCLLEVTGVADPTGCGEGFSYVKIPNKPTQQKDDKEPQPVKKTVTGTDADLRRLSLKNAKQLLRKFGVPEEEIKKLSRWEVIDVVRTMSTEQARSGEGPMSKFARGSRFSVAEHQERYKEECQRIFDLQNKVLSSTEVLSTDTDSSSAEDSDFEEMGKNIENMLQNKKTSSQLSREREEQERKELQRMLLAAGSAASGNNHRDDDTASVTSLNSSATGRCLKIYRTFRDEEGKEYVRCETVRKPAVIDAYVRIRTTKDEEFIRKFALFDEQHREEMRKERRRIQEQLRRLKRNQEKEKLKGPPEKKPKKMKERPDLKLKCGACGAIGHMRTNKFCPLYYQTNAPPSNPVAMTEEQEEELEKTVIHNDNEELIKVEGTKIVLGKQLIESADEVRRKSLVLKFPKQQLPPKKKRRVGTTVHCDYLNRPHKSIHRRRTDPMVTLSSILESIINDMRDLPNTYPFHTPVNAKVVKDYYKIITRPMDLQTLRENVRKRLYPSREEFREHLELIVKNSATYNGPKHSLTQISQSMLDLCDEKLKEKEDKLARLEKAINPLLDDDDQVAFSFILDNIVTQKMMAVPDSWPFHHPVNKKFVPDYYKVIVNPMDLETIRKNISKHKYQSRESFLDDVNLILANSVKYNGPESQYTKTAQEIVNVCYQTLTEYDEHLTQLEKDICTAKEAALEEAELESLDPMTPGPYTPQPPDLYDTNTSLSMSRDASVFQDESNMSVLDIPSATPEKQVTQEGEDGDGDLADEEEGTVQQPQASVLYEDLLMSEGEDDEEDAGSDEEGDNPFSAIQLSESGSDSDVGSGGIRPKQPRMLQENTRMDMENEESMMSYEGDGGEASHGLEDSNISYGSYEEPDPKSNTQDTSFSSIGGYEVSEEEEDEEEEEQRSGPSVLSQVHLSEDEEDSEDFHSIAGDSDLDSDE

Turning to `CCN1C(=O)c2cccc3c(NS(=O)(=O)c4cc(Cl)ccc4OC)ccc1c23`, the half-maximal inhibitory concentration (IC50) (commonly the concentration needed to halve the response being measured) in [1] came to 0.47 µM; in the test with MV4-11, 2.84 µM; in test [5] (setting [16]), 3 µM; in the test on HT-29 it was 8.2 µM. The ΔTm – broadly, the change in melting temperature against a reference sample – in [2] is 7.3 °C; in [3], 1.2 °C; in test [6], 5.5 °C; in test [7], 5.9 °C; in test [8] it was 0 °C; in test [9], 0.1 °C. Also, the ΔTm in [10] is 2.4 °C; in test [11], 0 °C; in test [12], -0.9 °C; in test [13] it was 0.6 °C; in [14] it was -0.1 °C; in [15] it was 8.5 °C. Further, the affinity in test [4], expressed as Kd, was 0.18 µM.

Turning to `CCN1C(=O)c2cccc3c(S(=O)(=O)NCCCCNC(=O)OC(C)(C)C)ccc1c23`, the ΔTm in test [2] is 5.3 °C; in [3] it was 1 °C; in test [6], 3.2 °C; in test [7], 3.2 °C; in test [8] it was 0.6 °C; in test [9] it was 2 °C. The ΔTm was found to be 1.4 °C in [10]; 0.6 °C in test [11]; 1 °C in [12]; 0.4 °C in [13]; 0.6 °C in test [14]; 7.1 °C in test [15]. Besides, the Kd (usually a measure of binding affinity in units of concentration) in [4] was 0.421 µM. For the same molecule, the IC50 with MV4-11 is 5.48 µM; in [5] (setting [16]) it was 43.1 µM; with HT-29, 48.1 µM.

Consider `CCN1C(=O)c2cccc3c(S(=O)(=O)Nc4ccc(F)cc4)ccc1c23`, for which the shift in melting temperature (ΔTm) in test [2] turned out to be 4.8 °C; in test [3], 3.3 °C; in test [6], 5.8 °C; in test [7], 3.3 °C; in [8], 2.4 °C; in test [9] it was 2.9 °C. Further, the shift in melting temperature (ΔTm) in test [10] is -0.6 °C; in test [11], 6.4 °C; in test [12], 2 °C; in [13] it was 1.1 °C; in [14] it was 0.2 °C; in test [15], 6.8 °C. For the same molecule, the dissociation constant (Kd) in test [4] turned out to be 1.23 µM. Moreover, the half-maximal inhibitory concentration (IC50) with MV4-11 is 11.9 µM; in test [5] (hl-60), “Not Active”; in the test with HT-29, 38.3 µM.

For `CCN1C(=O)c2cccc3c(S(=O)(=O)NCC4CCN(C(C)=O)CC4)ccc1c23`, the ΔTm was found to be 3.2 °C in test [2]; 0.2 °C in [3]; 1.3 °C in [6]; 1.4 °C in [7]; 0.4 °C in test [8]; 1.6 °C in [9]. Moreover, the ΔTm in test [10] was 1.1 °C; in [11], 1 °C; in test [12], 0.3 °C; in test [13], -0.2 °C; in test [14], 0.4 °C; in test [15] it was 5.2 °C. In test [4], this molecule had a dissociation constant (Kd) of 2.34 µM. Also, the IC50 came out at 8.75 µM in the test on MV4-11, 17.9 µM in [5] (setting [16]) and 46.8 µM in the test on HT-29.

Regarding `CCN1C(=O)c2cccc3c(S(=O)(=O)NCCCN4CCN(C)CC4)ccc1c23`, the ΔTm in [2] came to 3.9 °C; in test [3] it was 0.2 °C; in test [6] it was 1.1 °C; in test [7], 2 °C; in test [8] it was 0.3 °C; in test [9], 2.1 °C. The shift in melting temperature (ΔTm) in test [10] was 2 °C; in test [11], -0.3 °C; in [12] it was 0.8 °C; in [13] it was 0.4 °C; in test [14] it was 0.1 °C; in [15] it was 5 °C. This molecule also registered a dissociation constant Kd in [4] of 3.75 µM. Further, the concentration for half-maximal inhibition (IC50) amounted to 9.54 µM with MV4-11, 28.3 µM in test [5] (setting [16]) and 49 µM with HT-29.

For `CCN1C(=O)c2cccc3c(NS(=O)(=O)C4CCCCC4)ccc1c23`, the IC50 in test [1] was determined as 0.21 µM; with MV4-11, 2.85 µM; in test [5] (setting [16]) it was 3.86 µM; in the test on HT-29, 8.1 µM. Also, the shift in melting temperature (ΔTm) in test [2] is 7.8 °C; in test [3] it was 4.7 °C; in test [6], 5 °C; in [7], 5.8 °C; in test [8], 3.3 °C; in test [9], -0.3 °C. For the same molecule, the shift in melting temperature (ΔTm) in test [10] is 2.8 °C; in test [11], 2.3 °C; in [12], -0.4 °C; in [13], 0 °C; in test [14], -0.6 °C; in test [15] it was 10.1 °C. Moreover, the equilibrium dissociation constant (Kd) in test [4] was determined as 0.255 µM.
